pIC50: −log10 of the molar value.
Experiments:
[1] = Toxicity in mouse assessed as change in blood glucose level
Outline: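 Normal (non-diabetic) mice were dosed, and blood glucose and body weight were tracked over the study.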

[2] = target: T1, NAD-dependent protein deacylase sirtuin-6 (Homo sapiens, UniProt Q8N6T7); assay: Inhibition of SIRT6 (unknown origin) using Ac-RYQK(Ac)-AMC as substrate by Fluor de Lys assay
[3] = target: T2, Histone deacetylase 7 (Homo sapiens, UniProt Q8WUI4); assay: Inhibition of HDAC7 (unknown origin)
T2 sequence (Q8WUI4 whole entry): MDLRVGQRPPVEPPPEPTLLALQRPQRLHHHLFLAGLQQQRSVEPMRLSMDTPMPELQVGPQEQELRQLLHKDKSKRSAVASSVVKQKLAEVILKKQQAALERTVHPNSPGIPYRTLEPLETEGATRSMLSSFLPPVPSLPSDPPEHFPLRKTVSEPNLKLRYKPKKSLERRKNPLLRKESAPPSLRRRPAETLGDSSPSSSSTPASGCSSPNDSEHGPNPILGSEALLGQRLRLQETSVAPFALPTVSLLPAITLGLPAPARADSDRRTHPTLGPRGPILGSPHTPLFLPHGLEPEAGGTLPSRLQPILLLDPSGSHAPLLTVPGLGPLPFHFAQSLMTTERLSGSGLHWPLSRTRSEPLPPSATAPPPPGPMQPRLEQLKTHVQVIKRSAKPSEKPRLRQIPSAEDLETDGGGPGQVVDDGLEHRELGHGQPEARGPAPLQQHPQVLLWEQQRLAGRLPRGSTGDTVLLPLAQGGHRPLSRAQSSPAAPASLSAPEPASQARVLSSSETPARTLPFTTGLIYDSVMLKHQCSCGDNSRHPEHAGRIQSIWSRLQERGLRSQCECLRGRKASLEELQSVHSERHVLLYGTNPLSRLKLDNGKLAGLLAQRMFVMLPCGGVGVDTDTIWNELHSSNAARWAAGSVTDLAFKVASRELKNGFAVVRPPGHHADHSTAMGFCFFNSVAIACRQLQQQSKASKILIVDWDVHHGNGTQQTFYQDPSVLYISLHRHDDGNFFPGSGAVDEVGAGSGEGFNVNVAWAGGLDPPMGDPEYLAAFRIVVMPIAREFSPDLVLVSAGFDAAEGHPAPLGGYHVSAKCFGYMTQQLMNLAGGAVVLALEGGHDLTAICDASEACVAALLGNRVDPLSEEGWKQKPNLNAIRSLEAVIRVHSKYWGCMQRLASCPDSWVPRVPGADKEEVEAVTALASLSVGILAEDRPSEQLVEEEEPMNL
Outline: (§1)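 Each deacetylase was run in a Fluor de Lys (FDL) fluorogenic deacetylation assay as a selectivity screen, with compound tested at concentrations up to 200 μM. IC50 was estimated from the dose-response.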

[4] = target: T3, Protein deacetylase HDAC6 (Homo sapiens, UniProt Q9UBN7); assay: Inhibition of HDAC6 (unknown origin); outline: as §1
T3 sequence (Q9UBN7 whole entry): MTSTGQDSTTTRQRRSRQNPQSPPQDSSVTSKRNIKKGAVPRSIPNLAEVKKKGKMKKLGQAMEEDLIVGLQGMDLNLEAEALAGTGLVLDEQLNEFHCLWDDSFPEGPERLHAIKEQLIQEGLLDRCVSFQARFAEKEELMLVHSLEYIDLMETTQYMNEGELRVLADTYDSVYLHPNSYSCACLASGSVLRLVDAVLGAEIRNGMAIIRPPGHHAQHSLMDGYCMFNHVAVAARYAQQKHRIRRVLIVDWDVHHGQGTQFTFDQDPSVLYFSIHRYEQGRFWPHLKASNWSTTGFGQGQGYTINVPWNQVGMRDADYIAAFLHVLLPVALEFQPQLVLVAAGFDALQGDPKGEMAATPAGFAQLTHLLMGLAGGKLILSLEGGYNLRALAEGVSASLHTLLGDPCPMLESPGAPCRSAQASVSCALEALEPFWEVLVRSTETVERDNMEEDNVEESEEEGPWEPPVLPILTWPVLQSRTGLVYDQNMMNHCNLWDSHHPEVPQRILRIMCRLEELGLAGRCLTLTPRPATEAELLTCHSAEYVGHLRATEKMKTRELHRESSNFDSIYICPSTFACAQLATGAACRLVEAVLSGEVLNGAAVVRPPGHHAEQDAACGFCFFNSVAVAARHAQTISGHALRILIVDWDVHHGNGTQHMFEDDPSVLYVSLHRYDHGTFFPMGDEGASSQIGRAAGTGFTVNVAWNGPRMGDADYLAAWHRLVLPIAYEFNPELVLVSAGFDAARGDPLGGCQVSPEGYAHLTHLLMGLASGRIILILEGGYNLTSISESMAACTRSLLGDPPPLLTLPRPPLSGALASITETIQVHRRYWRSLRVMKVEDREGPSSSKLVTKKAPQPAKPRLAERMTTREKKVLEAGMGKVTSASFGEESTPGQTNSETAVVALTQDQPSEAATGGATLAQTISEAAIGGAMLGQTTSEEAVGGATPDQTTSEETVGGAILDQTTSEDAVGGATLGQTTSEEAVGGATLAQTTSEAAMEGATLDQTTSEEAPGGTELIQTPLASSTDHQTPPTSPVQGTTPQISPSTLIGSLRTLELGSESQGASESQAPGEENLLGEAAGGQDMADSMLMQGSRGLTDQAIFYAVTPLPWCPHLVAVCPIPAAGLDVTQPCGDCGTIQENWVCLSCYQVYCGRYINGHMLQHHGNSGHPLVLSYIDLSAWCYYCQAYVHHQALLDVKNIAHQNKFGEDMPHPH

[5] = target: T4, NAD-dependent protein deacetylase sirtuin-3, mitochondrial (Homo sapiens, UniProt Q9NTG7); assay: Inhibition of SIRT3 (unknown origin); outline: as §1
T4 sequence (Q9NTG7 whole entry): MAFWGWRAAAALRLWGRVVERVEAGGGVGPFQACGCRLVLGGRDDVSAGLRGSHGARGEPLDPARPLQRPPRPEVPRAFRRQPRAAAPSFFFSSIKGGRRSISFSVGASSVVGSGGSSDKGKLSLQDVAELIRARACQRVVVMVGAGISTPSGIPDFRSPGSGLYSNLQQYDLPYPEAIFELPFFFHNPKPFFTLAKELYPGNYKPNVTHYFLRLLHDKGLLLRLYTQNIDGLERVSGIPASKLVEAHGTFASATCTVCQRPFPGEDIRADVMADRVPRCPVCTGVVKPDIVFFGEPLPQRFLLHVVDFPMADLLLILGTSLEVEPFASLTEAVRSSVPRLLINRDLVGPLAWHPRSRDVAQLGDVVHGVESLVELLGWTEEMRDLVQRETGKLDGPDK

[6] = Toxicity in mouse model of type-2 diabetes mellitus assessed as effect on body weight at 7.5 to 30 mg/kg, ip; format: organism-based; conditions: in vivo
Outline: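 High-fat-diet-fed mice served as the type 2 diabetes model. Compound was given by intraperitoneal injection, and blood glucose and body weight were followed over time.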

[7] = target: T1, NAD-dependent protein deacylase sirtuin-6; assay: Binding affinity to SIRT6 (unknown origin) assessed as change in melting temperature at 40 uM by differential scanning fluorimetry

T1 sequence (Q8N6T7 whole entry): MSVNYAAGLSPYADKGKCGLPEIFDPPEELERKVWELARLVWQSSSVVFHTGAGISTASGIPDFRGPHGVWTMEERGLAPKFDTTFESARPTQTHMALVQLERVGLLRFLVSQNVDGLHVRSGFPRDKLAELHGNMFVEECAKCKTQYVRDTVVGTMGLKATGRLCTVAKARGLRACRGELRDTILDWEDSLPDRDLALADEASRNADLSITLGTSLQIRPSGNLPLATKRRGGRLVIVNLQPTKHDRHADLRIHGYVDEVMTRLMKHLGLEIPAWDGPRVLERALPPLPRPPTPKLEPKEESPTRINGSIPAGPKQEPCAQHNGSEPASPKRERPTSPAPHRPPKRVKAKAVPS

For CN1CCN(c2ccc([N+](=O)[O-])c(N)c2)CC1, the Activity [1] was “Non-Toxic”, the pIC50 [2] was 5.31 and the pIC50 [3] was under 3.70. For the same compound, the pIC50 [4] was under 3.70, the pIC50 [5] was under 3.70 and the Activity [6] was “Non-Toxic”. For the same compound, the ΔTm [7] was 1.88 °C.

From ChEMBL document CHEMBL4622928, “Discovery of 5-(4-methylpiperazin-1-yl)-2-nitroaniline derivatives as a new class of SIRT6 inhibitors” (Bioorg Med Chem Lett, 2020)
